GRIN3A LBD mod: modulators (binders) of human NR3A ligand-binding domain | NR3A LBD differential scanning fluorimetry, Tm shift; 0% = protein alone, 100% = glycine-bound protein | Tm shift relative to glycine control, % at 25 µM | AID 1259313 | hit rate 2.5% among 340,000;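 active = melting temperature shift of at least 10% of the positive control shift, at one fixed dose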
iPSC survival up: enhancers of human iPSC single-cell survival | survival enhancement, % at 20 µM | hit rate 0.044% among 360,000 | hiPSC single-cell survival, ATPlite luminescence; 100% = ROCK inhibitor wells, 0% = DMSO | AID 602274; in the data active = survival enhancement above about 18%;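 also: cells exposed to compounds for 16 hours before the ATP read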
FAS-TE inh: blocks the thioesterase domain of human fatty acid synthase | P49327 | recombinant FAS-TE, OMFH fluorogenic substrate, fluorescence endpoint | inhibition, % at 15 µM | hit rate 0.67% among 360,000;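 active = compounds whose normalised, plate-corrected inhibition of enzyme fluorescence in the single-dose primary screen is 50% or more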
SENP1 inh: blocks the human SENP1 SUMO protease catalytic domain; recombinant SENP1 catalytic domain, CyPet-SUMO1-YPet FRET cleavage; inhibition, % at 10 µM; AID 624204; hit rate 0.21% among 360,000; Q9P0U3;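 active = inhibition at least 30% at 10 µM, raw YFP signal under a set limit, fluorescence ratio 0.5 to 1.5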
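Controls: no-enzyme wells low, DMSO-plus-enzyme wells high control. Test system: human recombinant His6-tagged SENP1 catalytic domain enzyme. Reagent: SFCypet-SUMO1-SFYpet FRET protein substrate, 25 nM final. Doses: one dose per compound, 10 µM, 0.5% DMSO. Detection: FRET, CFP and YFP emission. Timing: 50 min reaction at room temperature.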
Cardio protect: myocardial damage modulation in H9c2 cells; protection from H2O2 cell death, % at 20 µM; H9c2 cardiomyocytes, H2O2 injury protection, ATPLite, 2 h; hit rate 0.63% among 360,000;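 active = compounds giving at least 50% protection of heart cells from peroxide-induced death in the single-dose screen, raw or plate-pattern-corrected value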
Arrestin-AP2 inh: inhibitors of human beta-arrestin and AP2 interaction | hit rate 0.31% among 340,000 | FITC-arrestin peptide / GST-AP2 beads, flow cytometry; AP2 beta2 appendage carries R879A mutation | inhibition, % at 10 µM;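 active = inhibition above a set limit, near 3 SD of compounds lacking own fluorescence, cut at about 54% in these data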
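Test system: GST-tagged AP2 beta2-adaptin appendage (R879A) on 4 µm glutathione beads; also added: fluorescein-tagged arrestin peptide at 50 nM final; timing: 12 min plus 1 h, RT; signal: flow cytometry, FL1 (488/535 nm); read-out: percent drop in bead-associated FITC signal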
Each line names hits and unclear results; the compound was inactive in the other large screens. Hits are enriched below; roughly 4% of the tested compounds scored in any of these assays.

COc1ccc2c(c1)[C@H]1[C@H](CO2)[C@H](c2ccccc2)[C@]2(C)C(=O)Nc3cc(Cl)ccc3C(=O)N12	FAS-TE inh 89.4
CC(C)C[C@H](NC(=O)c1[nH]cnc1C(=O)Nc1ccc(CNC(=O)OC(C)(C)C)cc1)C(=O)OCc1ccccc1	GRIN3A LBD mod 36
CC1CN(S(=O)(=O)c2ccc(Cl)c(C(F)(F)F)c2)CC(C)O1 (stereo not drawn)	Arrestin-AP2 inh 70.1
COc1cccc(C(=O)Nc2nc(-c3ccc4c(c3)OCO4)cs2)c1	GRIN3A LBD mod 25
COc1cc(/C=C2\SC(=S)N(CCC(=O)Nc3ccccc3O)C2=O)cc(OC)c1OC	none
CCCc1nc2c(C)cc(Br)cn2c1Cc1ccccc1C(F)(F)F	none (no result: GRIN3A LBD mod, Arrestin-AP2 inh)
CCOc1ccc(-c2n[nH]c(C)c2Oc2ccc(OC)cc2)c(O)c1	GRIN3A LBD mod 12
CC(C)(C)n1nnnc1C(c1ccccc1)N1CCN(C(=O)c2ccco2)CC1 (stereo not drawn)	none (no result: GRIN3A LBD mod, Cardio protect, Arrestin-AP2 inh)
O=C(COC(=O)c1ccc2c(c1)OCCO2)NCc1ccc(Cl)cc1	none (no result: GRIN3A LBD mod, Arrestin-AP2 inh)
COC(=O)CNC(=O)COC(=O)c1ccc(OC)c([N+](=O)[O-])c1	none
CCOc1ccc2nc(SCc3cccc(C)c3)nc(C)c2c1	GRIN3A LBD mod 15
CCOc1ccc(C(=O)Nc2nnc(NC(=S)Nc3ccccc3)s2)cc1	GRIN3A LBD mod 34
CC(=O)Nc1c(Cl)cc2c(c1Cl)C(=O)c1ccccc1-2	none
COc1ccc(OC)c(S(=O)(=O)N/N=C(/C)c2ccc3c(c2)OCO3)c1	none
CCOc1cc(N2CCOCC2)c(OCC)cc1NC(=O)COC(=O)C1CCCN1S(=O)(=O)c1ccccc1F (stereo not drawn)	GRIN3A LBD mod 26.3
CCOC(=O)C1(C)CCCN1C(=O)c1ccc(OC)cc1 (stereo not drawn)	none (no result: GRIN3A LBD mod, Arrestin-AP2 inh)
CCOC(=O)CNS(=O)(=O)c1cc(-c2nnc(Nc3ccc4c(c3)OCO4)c3ccccc23)ccc1C	none
O=C(/C=C/c1cccc(Cl)c1)Nc1ncccn1	none
COc1cc2c(cc1Cl)/C(=C\CCN(C)C)c1ccccc1S2	GRIN3A LBD mod 18
CCOC(=O)c1sc(N2N=C(C)/C(=C\c3ccc(OCC(=O)OC)cc3)C2=O)nc1C	Cardio protect 58.1
CC(C)(C)C(=O)Nc1sc2c(c1C#N)CCC2	none
CCOc1ccccc1-c1c2cc(O)c(=O)cc-2oc2cc(O)c(O)cc12	Cardio protect 60
O=C(Nc1cccc2ccccc12)/C(=C/c1ccc([N+](=O)[O-])cc1)NC(=O)c1ccccc1	none
COc1ccc(S(=O)(=O)NCC(c2ccco2)N2CCc3ccccc32)cc1 (stereo not drawn)	none
S=C(NCCc1ccccc1)Nc1ccc(Cl)cc1	GRIN3A LBD mod 27.3
COC(=O)[C@]12CCCCC=C1N(Cc1ccco1)C(=O)[C@H](CC(=O)NCc1cccs1)C2	none (no result: GRIN3A LBD mod, Cardio protect, Arrestin-AP2 inh)
CCn1c(CSc2nc3ccccc3s2)nnc1SCC(=O)c1ccc(O)c(O)c1	Cardio protect 62.1
CN1CCN(c2ccc(-c3cccc4nccn34)cn2)CC1	none (no result: GRIN3A LBD mod, Arrestin-AP2 inh)
COc1cc(N=Nc2cccc(S(N)(=O)=O)c2)c2ccccc2c1N	GRIN3A LBD mod 12.9, SENP1 inh 48.0
O=c1c2[nH]c3ccc(Br)cc3c2ncn1CCCn1ccnc1	GRIN3A LBD mod 16.3
COCCN(C(=O)CNC(=O)c1ccco1)C(C(=O)NC1CCCC1)c1ccc(F)cc1 (stereo not drawn)	none
Cc1ccccc1OCC(=O)NC(=S)Nc1cccc2cc(O)ccc12	GRIN3A LBD mod 19
COc1ccc(C(CC(=O)N2CCCC2)c2c(OC)cc(OC)c3c(-c4ccccc4)cc(=O)oc23)cc1 (stereo not drawn)	none
CC(O)(c1cccc(F)c1)c1nc(-c2cc(F)cc(F)c2)cs1 (stereo not drawn)	none (no result: GRIN3A LBD mod, Arrestin-AP2 inh)
COc1cccc(-c2nc(C#N)c(N3CCN(C(=O)c4ccco4)CC3)o2)c1	GRIN3A LBD mod 11
COc1cc(OC)c(NC(=S)Nc2cc(Cl)cc(Cl)c2)cc1Cl	GRIN3A LBD mod 27
Cc1ccc(-c2nc3ncccn3c2N)cc1	none (no result: GRIN3A LBD mod, iPSC survival up, FAS-TE inh, Cardio protect, Arrestin-AP2 inh)
O=S1(=O)c2c(Oc3cccc4ccccc34)cccc2OC(COCc2ccccc2)CN1C1CCCC1 (stereo not drawn)	GRIN3A LBD mod 18
N#Cc1ccc(-c2cn3c(n2)SCC3)cc1	none

Source: PubChem (several laboratories)
